These results are taken from ChEMBL document CHEMBL3621081, “Rational Development of a Potent 15-Lipoxygenase-1 Inhibitor with in Vitro and ex Vivo Anti-inflammatory Properties” (J Med Chem, 2015).

Structures are written as SMILES. Active and inactive are the calls of the source. The calls are words filed in the database; no cut-off is given here.

In data set [1] the test system is Lung. In words: Cytotoxicity against C57BL/6 mouse precision-cut lung slices assessed as viability at 500 nM by LDH release assay. It is filed as tissue-based. The following applies: 0.5 µM. The method in brief:
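Mouse lung slices are exposed to 1, 10, 100 or 500 nM inhibitor with 10 μM linoleic acid for 20 h. […] Mean ± SD of 3 independent experiments.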

The subject of data set [2] is Lung. In words: Antiinflammatory activity in C57BL/6 mouse precision-cut lung slices assessed as increase of LPS/INFgamma-induced IL-10 gene expression at 1 to 100 nM treated 20 hrs before LPS/INFgamma stimulation measured after 4 hrs by RT-qPCR analysis relative to control. It counts as functional, tissue-based. A digest of the protocol: (§1)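 Male C57bl/6 mouse lungs are agarose-filled, then cut into 250 μm slices, 3 per well, in supplemented DMEM at 37 °C and 5% CO2. Inhibitor is given at 1-500 nM final with 10 μM linoleic acid for 20 h, and LPS/IFNγ is added for the last 4 h. IL-1β, IL-6, IL-10, IL-12 and GAPDH mRNA are measured by RT-qPCR as fold change versus the LPS/IFNγ/linoleic acid control. Mean ± SEM, 4-6 independent experiments.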
Background: Quantitative PCR measures a nucleic acid by following its amplification.

The test system of data set [3] is RAW264.7. Kind of data set: Antiinflammatory activity in mouse RAW264.7 cells assessed as effect on LPS/INFgamma-induced IL-12 gene expression at 1 to 100 nM treated 20 hrs before LPS/INFgamma stimulation measured after 4 hrs by RT-qPCR analysis. It is filed as functional, cell-based. The method in brief:
(§2)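 RAW 264.7 cells (passage 7-16, DMEM with 10% FBS) are seeded at 20,000 cells/cm2 the day before. They receive 1-500 nM inhibitor final plus 10 μM linoleic acid for 20 h, with 10 ng/ml LPS and IFNγ for the last 4 h. Cytokine mRNA is measured by RT-qPCR on 10 ng cDNA, PCR in duplicate or triplicate, as fold change versus the LPS/IFNγ/linoleic acid control. Mean ± SEM, 4-6 experiments.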

Data set [4] deals with RAW264.7. Kind of data set: Cytotoxicity against mouse RAW264.7 cells assessed as cell viability at 12.5 uM by MTS assay. The following applies: raw264.7, 12.5 µM. It counts as cell-based. The method in brief:
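RAW 264.7 macrophages are incubated with inhibitor at 0.05-100 μM, and viability is read by MTS assay. Treated wells are compared statistically with non-treated control cells.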

For data set [5], the system named is Lung. Kind of data set: Antiinflammatory activity in C57BL/6 mouse precision-cut lung slices assessed as reduction of LPS/INFgamma-induced IL-6 gene expression at 1 to 100 nM treated 20 hrs before LPS/INFgamma stimulation measured after 4 hrs by RT-qPCR analysis relative to control. It is filed as functional, tissue-based. The method in brief: as §1
In data set [6] the test system is RAW264.7. Kind of data set: Antiinflammatory activity in mouse RAW264.7 cells assessed as effect on LPS/INFgamma-induced IL-1beta gene expression at 1 to 100 nM treated 20 hrs before LPS/INFgamma stimulation measured after 4 hrs by RT-qPCR analysis. It is filed as functional, cell-based. The method in brief: as §2
For data set [7], the system named is RAW264.7. In words: Antiinflammatory activity in mouse RAW264.7 cells assessed as effect on LPS/INFgamma-induced IL-6 gene expression at 1 to 100 nM treated 20 hrs before LPS/INFgamma stimulation measured after 4 hrs by RT-qPCR analysis. It is filed as functional, cell-based. A digest of the protocol:
as §2

The test system of data set [8] is Lung. In words: Antiinflammatory activity in C57BL/6 mouse precision-cut lung slices assessed as reduction of LPS/INFgamma-induced IL-12 gene expression at 1 to 100 nM treated 20 hrs before LPS/INFgamma stimulation measured after 4 hrs by RT-qPCR analysis relative to control. It counts as functional, tissue-based. The method in brief: as §1
For data set [9], the system named is Lung. Kind of data set: Antiinflammatory activity in C57BL/6 mouse precision-cut lung slices assessed as reduction of LPS/INFgamma-induced IL-1beta gene expression at 1 to 100 nM treated 20 hrs before LPS/INFgamma stimulation measured after 4 hrs by RT-qPCR analysis relative to control. It is filed as functional, tissue-based. The method in brief: as §1
Data set [10] deals with T1, Polyunsaturated fatty acid lipoxygenase ALOX15 (Homo sapiens) (UniProt P16050).
T1 sequence (whole entry): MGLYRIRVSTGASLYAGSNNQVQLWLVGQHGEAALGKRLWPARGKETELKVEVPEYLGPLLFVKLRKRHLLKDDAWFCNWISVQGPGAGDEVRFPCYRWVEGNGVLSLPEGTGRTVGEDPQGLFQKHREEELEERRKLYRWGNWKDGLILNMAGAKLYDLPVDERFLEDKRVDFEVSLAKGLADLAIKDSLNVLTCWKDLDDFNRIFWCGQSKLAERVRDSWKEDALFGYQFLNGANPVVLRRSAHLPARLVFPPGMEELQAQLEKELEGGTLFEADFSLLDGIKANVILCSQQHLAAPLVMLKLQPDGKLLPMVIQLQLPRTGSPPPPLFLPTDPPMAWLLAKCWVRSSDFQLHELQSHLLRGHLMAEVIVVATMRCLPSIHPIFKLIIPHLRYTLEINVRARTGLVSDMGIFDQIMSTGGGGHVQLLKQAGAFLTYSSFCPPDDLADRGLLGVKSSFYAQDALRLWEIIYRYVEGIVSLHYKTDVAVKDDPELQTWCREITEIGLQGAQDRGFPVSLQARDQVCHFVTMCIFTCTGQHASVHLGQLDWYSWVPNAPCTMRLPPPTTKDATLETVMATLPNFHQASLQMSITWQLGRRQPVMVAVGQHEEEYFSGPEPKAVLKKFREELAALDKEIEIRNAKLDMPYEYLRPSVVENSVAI
In words: Inhibition of human 15-LOX1 assessed as conversion of linoleic acid to 13(S)-HpODE at 50 uM after 10 mins by UV analysis. A digest of the protocol:
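Single-concentration screen at 50 μM: h-15-LOX-1 (1:640 final) in 25 mM HEPES pH 7.5 is preincubated with inhibitor for 10 min at rt. 25 µM linoleic acid final is added, and product formation is followed as the linear A234 increase. Activity is normalised to no-inhibitor (100%) and no-enzyme (0%) controls, in triplicate.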

`CCOC(=O)c1[nH]c2cc(Cl)ccc2c1C(=O)C[C@@H](C)CCCC(C)C`: the Activity entry in the data set with Lung [1] and with RAW264.7 [4] was “Non-toxic” each time. Besides, the result in the data set on Lung [2], in the data set on Lung [5] and in the data set on Lung [9] was Active. Also, the outcome in the data set on RAW264.7 [3], in the data set with RAW264.7 [6], with RAW264.7 [7] and with Lung [8] was inactive.

`O=Cc1c[nH]c2ccccc12`: the inhibition result in data set [10] was “inactive”.

For the molecule `O=Cc1c[nH]c2cc(Cl)ccc12`, the inhibition entry in data set [10] was “inactive”.

Take `CC(C)(C)OC(=O)c1cc2ccc(Cl)cc2[nH]1`: the inhibition entry in data set [10] is “inactive”.

`CCOC(=O)c1c(C=O)c2ccc(Cl)cc2n1C`: the inhibition result in data set [10] is “inactive”.

On to `CC(C)(C)OC(=O)n1cc(C=O)c2ccccc21`, for which the inhibition entry in data set [10] is “inactive”.

For the molecule `O=Cc1c(C(=O)O)[nH]c2cc(Cl)ccc12`, the inhibition entry in [10] was “inactive”.

For `O=Cc1c(Cl)[nH]c2cc(Cl)ccc12`, in [10], the inhibition result was “inactive”.
